pIC50: −log10 of the molar value.
How the values were obtained:
PC-12 = assay: Inhibition of VOC channel-mediated calcium influx in […] PC12-h5 cells at 10 uM; type: cell-based; details: Rattus norvegicus
Outline: (§1)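 PC12-h5 cells (1 × 10⁶ cells/ml) loaded with 1 µM Fura-2/AM for 45 min at room temperature in HEPES buffer pH 7.4, then washed. Depolarized with 50 mM KCl for 20 min. Intracellular Ca²⁺ measured at the 20 min endpoint from the 340/380 nm excitation ratio (500 nm emission), with compound autofluorescence subtracted.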

Jurkat [1] = assay: Selectivity ratio of IC50 for VOC channel in […] PC12-h5 cells over IC50 for CRAC channel in human Jurkat cells
[2] = Inhibition of CRAC channel-mediated calcium influx in human Jurkat cells; type: cell-based
Outline: (§2)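 Jurkat cells (2 × 10⁶ cells/ml) loaded with 1 µM Fura-2/AM for 45 min at room temperature in HEPES buffer pH 7.4 (NaCl 137, KCl 5.8, MgCl₂ 1, CaCl₂ 2.5, glucose 5, HEPES 10 mM), then washed. Thapsigargin-induced Ca²⁺ influx read by 340/380 nm excitation, 500 nm emission, with cell-free compound fluorescence subtracted. IC50 taken from percent inhibition.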

Jurkat [3] = assay: Inhibition of PHA-induced IL2 production in human Jurkat T lymphocytes; type: functional, cell-based
Outline: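 Jurkat T cells (5 × 10⁶ cells/ml) stimulated with PHA (20 µg/ml) for 20 h. IL-2 in the supernatant quantified by human IL-2 ELISA.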

Mus musculus [4] = assay: Inhibition of trinitrochlorobenzene-induced contact hypersensitivity in 1 hr before pretreated CD1 mouse assessed as ear swelling at 30 mg/kg, po; type: functional
Outline: (§3)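 Mice challenged with TNCB on both sides of the ear pinna. Compound given orally 1 h before TNCB exposure, with 0.5% MC vehicle given orally to control animals. Ear thickness measured by dial gauge 24 h after challenge and swelling calculated from the pre-exposure value.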

[5] = Inhibition of VOC channel-mediated calcium influx in […] PC12-h5 cells; type: cell-based; details: Rattus norvegicus, PC-12; outline: as §1
Rattus norvegicus = assay: Inhibition of ovalbumin-induced airway eosinophilia in BN rat po dosed 1 hr before antigen challenge assessed as number of eosinophils in bronchoalveolar levage fluid after 24 hrs; type: functional; details: Lung
Outline: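 Sensitized rats were challenged 3 weeks later with aerosolized 1% (w/v) ovalbumin for 15 min. Compound given orally 1 h before exposure. BAL performed 24 h after challenge. Total white cells counted with a blood cell counter. Eosinophils identified morphologically on smears and eosinophil number per animal calculated. ED50 derived.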

Jurkat [6] = assay: Inhibition of CRAC channel-mediated calcium influx in human Jurkat cells at 10 uM; type: cell-based; outline: as §2
Mus musculus [7] = assay: Inhibition of trinitrochlorobenzene-induced contact hypersensitivity in 1 hr before orally pretreated CD1 mouse assessed as ear swelling; type: functional; details: CD1, po; outline: as §3

Row | Structure (SMILES) | inhibition (PC-12) [%] | Ratio IC50 (Jurkat [1]) | pIC50 [2] | pIC50 (Jurkat [3]) | inhibition in vivo at 30 mg/kg (Mus musculus [4]) [%] | pIC50 [5] | ED50 (Rattus norvegicus) [mg/kg] | inhibition (Jurkat [6]) [%] | ED50 (Mus musculus [7]) [mg/kg]
1 | O=C(Nc1ccc(-n2nc(C(F)(F)F)cc2C(F)(F)F)cc1)c1cncc(Br)c1 | 29 | > 67 | 6.82 | 7.62 | 17 |  |  |  | 
2 | Cc1nnsc1C(=O)Nc1ccc(-n2nc(C(F)(F)F)c3c2CCC3)cc1 |  | 8.8 | 6.40 |  |  | 5.46 |  |  | 
3 | Nc1ccncc1C(=O)Nc1ccc(-n2nc(C(F)(F)F)cc2C(F)(F)F)cc1 |  | 3.1 | 6.11 |  |  | 5.62 |  |  | 
4 | COc1ncccc1C(=O)Nc1ccc(-n2nc(C(F)(F)F)cc2C(F)(F)F)cc1 |  | 24 | 6.92 |  |  | 5.54 |  |  | 
5 | Cc1ccc(-c2cc(C(F)(F)F)nn2-c2ccc(NC(=O)c3snnc3C)cc2)cc1 |  | 3.5 | 6.14 |  |  | 5.60 |  |  | 
6 | O=C(Nc1ccc(-n2nc(C(F)(F)F)cc2C(F)(F)F)cc1)c1cncc(Cl)c1 | 31 | > 91 | 6.96 | 7.47 | 42 |  |  |  | 
7 | Cc1nnsc1C(=O)Nc1ccc(-n2nc(C(F)(F)F)cc2C)cc1 | 46 | > 45 | 6.66 | 7.74 | 24 |  |  |  | 
8 | Cc1nnsc1C(=O)Nc1ccc(-n2nc(C(F)(F)F)cc2Br)cc1 |  | 28 | 7.04 | 8.23 | 8.3 | 5.59 |  |  | 
9 | O=C(Nc1ccc(-n2nc(C(F)(F)F)cc2C(F)(F)F)cc1)c1cccnc1Cl |  | 19 | 6.62 |  |  | 5.35 |  |  | 
10 | Cc1nnsc1C(=O)Nc1ccc(-n2nc(C(F)(F)F)cc2Cl)cc1 |  | 35 | 7.09 | 7.82 | 42 | 5.54 |  |  | 
11 | Cc1ccncc1C(=O)Nc1ccc(-n2nc(C(F)(F)F)cc2C(F)(F)F)cc1 |  | 20 | 6.54 |  |  | 5.20 |  |  | 
12 | Cc1ccnc(C)c1C(=O)Nc1ccc(-n2nc(C(F)(F)F)cc2C(F)(F)F)cc1 |  |  | 5.80 |  |  |  |  |  | 
13 | Cc1cc(C)c(C(=O)Nc2ccc(-n3nc(C(F)(F)F)cc3C(F)(F)F)cc2)cn1 | 41 | > 34 | 6.54 | 7.48 | 64 |  | 1.3 |  | 
14 | O=C(Nc1ccc(-n2nc(C(F)(F)F)cc2C(F)(F)F)cc1)c1ccncc1 |  | 42 | 6.62 | 7.80 | 25 | 5.00 |  |  | 
15 | Cc1nnsc1C(=O)Nc1ccc(-n2ccc(C(F)(F)F)n2)cc1 |  |  |  |  |  |  |  | 40 | 
16 | Cc1nnsc1C(=O)Nc1ccc(-n2nc(C(F)(F)F)cc2C(F)(F)F)cc1 |  | 31 | 6.82 | 7.77 | 100 | 5.33 | 2.4 |  | 1.1

Row | Structure (SMILES) | inhibition (PC-12) [%] | Ratio IC50 (Jurkat [1]) | pIC50 [2] | pIC50 (Jurkat [3]) | inhibition in vivo at 30 mg/kg (Mus musculus [4]) [%] | pIC50 [5] | ED50 (Rattus norvegicus) [mg/kg] | inhibition (Jurkat [6]) [%] | ED50 (Mus musculus [7]) [mg/kg]
17 | O=C(Nc1ccc(-n2nc(C(F)(F)F)cc2C(F)(F)F)cc1)c1cncs1 |  | 10 | 6.02 |  |  | 5.00 |  |  | 
18 | O=C(Nc1ccc(-n2nc(C(F)(F)F)cc2C(F)(F)F)cc1)c1c[nH]cn1 |  |  |  |  |  |  |  | 29 | 
19 | O=C(Nc1ccc(-n2nc(C(F)(F)F)cc2C(F)(F)F)cc1)c1cnccc1Cl |  | 32 | 6.80 | 7.74 | -18 | 5.29 |  |  | 
20 | Cc1ccc(C(=O)Nc2ccc(-n3nc(C(F)(F)F)cc3C(F)(F)F)cc2)cn1 | 27 | > 45 | 6.66 | 7.03 | 46 |  |  |  | 
21 | O=C(Nc1ccc(-n2nc(C(F)(F)F)cc2C(F)(F)F)cc1)c1cccnc1O |  |  | 5.48 |  |  |  |  |  | 
22 | Cc1nnsc1C(=O)Nc1ccc(-n2nc(C(F)(F)F)cc2C#N)cc1 | 45 | > 45 | 6.66 |  |  |  |  |  | 
23 | O=C(Nc1ccc(-n2nc(C(F)(F)F)cc2C(F)(F)F)cc1)c1ccccn1 |  |  |  |  |  |  |  | 14 | 
24 | COc1ccncc1C(=O)Nc1ccc(-n2nc(C(F)(F)F)cc2C(F)(F)F)cc1 |  | 21 | 6.64 |  |  | 5.32 |  |  | 
25 | Cc1cncc(C(=O)Nc2ccc(-n3nc(C(F)(F)F)cc3C(F)(F)F)cc2)c1 |  | 15 | 6.68 |  |  | 5.51 |  |  | 
26 | Nc1cncc(C(=O)Nc2ccc(-n3nc(C(F)(F)F)cc3C(F)(F)F)cc2)c1 | 14 | > 37 | 6.57 | 6.80 | 59 |  | 4.4 |  | 
27 | O=C(Nc1ccc(-n2nc(C(F)(F)F)cc2C(F)(F)F)cc1)c1nccs1 | 37 | > 22 | 6.34 |  |  |  |  |  | 
28 | O=C(Nc1ccc(-n2nc(C(F)(F)F)cc2C(F)(F)F)cc1)c1cccnc1 | 30 | > 40 | 6.60 | 7.03 | 62 |  |  |  | 
29 | O=C(Nc1ccc(-n2nc(C(F)(F)F)cc2C(F)(F)F)cc1)c1cnccc1C(F)(F)F |  | 5 | 6.37 |  |  | 5.70 |  |  | 
30 | O=C(Nc1ccc(-n2nc(C(F)(F)F)cc2C(F)(F)F)cc1)c1cnccc1O |  |  |  |  |  |  |  | 21 | 
31 | O=C(Nc1ccc(-n2nc(C(F)(F)F)cc2C(F)(F)F)cc1)c1cncc(F)c1 | 27 | > 130 | 7.11 | 7.74 | 44 |  |  |  | 

Reference: ChEMBL document CHEMBL1142507, “Novel potent and selective Ca2+ release-activated Ca2+ (CRAC) channel inhibitors. Part 3: synthesis and CRAC channel inhibitory activity of 4'-[(trifluoromethyl)pyrazol-1-yl]carboxanilides” (Bioorg Med Chem, 2008)
